For assay [1], the target named is T1, Alpha-1B adrenergic receptor (Homo sapiens, UniProt P35368).
T1 sequence (P35368 whole entry): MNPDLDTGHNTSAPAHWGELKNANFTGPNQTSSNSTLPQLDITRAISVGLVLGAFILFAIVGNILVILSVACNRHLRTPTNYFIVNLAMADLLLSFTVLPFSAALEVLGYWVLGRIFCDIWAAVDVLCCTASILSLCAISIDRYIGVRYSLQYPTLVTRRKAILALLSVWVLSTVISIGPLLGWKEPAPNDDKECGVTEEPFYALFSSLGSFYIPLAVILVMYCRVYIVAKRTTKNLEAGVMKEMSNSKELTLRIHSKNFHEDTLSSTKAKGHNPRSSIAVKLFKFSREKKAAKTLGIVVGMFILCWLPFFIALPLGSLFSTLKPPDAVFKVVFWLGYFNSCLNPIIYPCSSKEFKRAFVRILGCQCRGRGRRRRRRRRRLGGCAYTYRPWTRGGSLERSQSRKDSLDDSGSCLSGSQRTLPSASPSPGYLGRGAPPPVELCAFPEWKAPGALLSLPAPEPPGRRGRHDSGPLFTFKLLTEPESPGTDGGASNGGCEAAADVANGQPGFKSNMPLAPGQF
In words: Displacement of [125I]BE2254 from human alpha1b receptor expressed in HEK293 cells. Type of assay: cell-based. Summed up:
(§1)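 Membranes from HEK293 cells stably transfected with human α1A, α1B or α1D receptor cDNA, selected under 400 µg/mL geneticin. Competition against 50 pM [125I]BE2254; nonspecific binding defined with 10 µM phentolamine. Curves fitted by nonlinear regression. Mean ± SE of three experiments run in duplicate.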
(Loss of bound radioactivity is the signal in a displacement assay; it reports binding, not function.)

Assay [2] deals with T2, Alpha-1B adrenergic receptor (Rattus norvegicus) (UniProt P15823).
T2 sequence (whole entry): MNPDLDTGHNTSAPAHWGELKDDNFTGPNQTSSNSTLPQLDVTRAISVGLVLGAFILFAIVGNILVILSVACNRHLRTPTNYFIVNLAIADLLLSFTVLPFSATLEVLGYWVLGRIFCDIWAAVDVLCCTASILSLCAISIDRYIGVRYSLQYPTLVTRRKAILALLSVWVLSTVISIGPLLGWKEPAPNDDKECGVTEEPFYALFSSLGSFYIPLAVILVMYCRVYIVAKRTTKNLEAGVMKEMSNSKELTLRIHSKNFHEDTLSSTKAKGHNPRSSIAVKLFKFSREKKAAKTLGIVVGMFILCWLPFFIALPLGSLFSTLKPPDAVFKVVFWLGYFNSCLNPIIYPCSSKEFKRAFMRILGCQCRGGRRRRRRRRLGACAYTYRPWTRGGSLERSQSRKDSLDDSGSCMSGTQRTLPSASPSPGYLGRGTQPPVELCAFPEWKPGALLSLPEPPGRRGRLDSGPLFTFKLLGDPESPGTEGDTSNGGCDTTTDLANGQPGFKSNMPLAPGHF
In words: Antagonist activity at alpha1B adrenoceptor in Wistar rat spleen assessed as phenylephrine induced contractions. Put shortly:
(§2)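 Wistar rat spleen strips under 1 g resting tension, equilibrated 2 h, with 4 µM (±)-propranolol to block β-adrenoceptors. Cumulative phenylephrine curves measured isometrically at 30 min intervals, first discarded, second as control. Antagonist incubated 30–60 min before repeat curve. pKb from ED50 dose ratio via pKb = log(DR-1) - log[B]; mean ± SE of 4–5 experiments.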

Assay [3] concerns the target T3, Alpha-1A adrenergic receptor (Rattus norvegicus) (UniProt P43140).
T3 sequence (whole entry): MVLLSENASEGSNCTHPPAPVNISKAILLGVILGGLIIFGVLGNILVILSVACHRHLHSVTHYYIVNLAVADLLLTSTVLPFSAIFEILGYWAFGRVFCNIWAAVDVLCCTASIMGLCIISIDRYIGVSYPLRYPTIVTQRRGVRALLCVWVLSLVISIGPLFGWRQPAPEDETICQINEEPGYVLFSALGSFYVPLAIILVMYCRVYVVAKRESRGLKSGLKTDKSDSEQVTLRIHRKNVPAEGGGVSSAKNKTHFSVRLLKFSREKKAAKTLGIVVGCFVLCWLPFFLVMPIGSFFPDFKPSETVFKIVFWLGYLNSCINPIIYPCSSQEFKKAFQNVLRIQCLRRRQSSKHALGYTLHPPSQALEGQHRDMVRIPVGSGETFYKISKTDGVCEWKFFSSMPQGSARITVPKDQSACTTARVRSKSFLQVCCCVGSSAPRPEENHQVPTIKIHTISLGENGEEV
In words: Antagonist activity at alpha1A adrenoceptor in Wistar rat vas deferans assessed as decrease in noradrenaline induced contractions at 0.1 uM. Further details: scale not given: the % may be the effect or the level left. Put shortly: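 Male Wistar rat (275-300 g) prostatic vas deferens in 20 mL organ bath, physiological salt solution, 37 °C, 5% CO2:95% O2, pH 7.4. Primed twice with 10 µM (-)-NA, 45 min wash/equilibration, then cumulative (-)-NA curve recorded isotonically. Antagonist incubated 30–60 min before repeat curve. pKb = log(DR-1) - log[B] from ED50 ratio; mean ± SE of 4–5 experiments.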

The target in assay [4] is T4, Alpha-1D adrenergic receptor (Homo sapiens, UniProt P25100).
T4 sequence (P25100 whole entry): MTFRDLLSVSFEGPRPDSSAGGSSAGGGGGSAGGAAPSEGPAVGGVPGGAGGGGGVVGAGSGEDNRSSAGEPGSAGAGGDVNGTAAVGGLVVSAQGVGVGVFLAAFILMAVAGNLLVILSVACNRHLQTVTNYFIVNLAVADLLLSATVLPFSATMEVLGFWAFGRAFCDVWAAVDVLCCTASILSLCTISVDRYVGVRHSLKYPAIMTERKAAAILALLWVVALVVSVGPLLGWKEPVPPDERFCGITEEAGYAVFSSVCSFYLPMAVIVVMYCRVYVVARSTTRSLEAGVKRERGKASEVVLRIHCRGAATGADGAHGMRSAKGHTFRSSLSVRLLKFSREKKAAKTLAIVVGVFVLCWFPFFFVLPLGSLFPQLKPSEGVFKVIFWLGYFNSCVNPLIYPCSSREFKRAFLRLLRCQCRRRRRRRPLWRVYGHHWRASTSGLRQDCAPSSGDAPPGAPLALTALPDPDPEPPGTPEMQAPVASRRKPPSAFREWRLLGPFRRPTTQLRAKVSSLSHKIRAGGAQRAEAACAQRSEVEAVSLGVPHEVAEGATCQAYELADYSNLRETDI
Kind of assay: Displacement of [125I]BE2254 from human alpha1d receptor expressed in HEK293 cells. Type of assay: cell-based. Summed up: as §1

Assay [5] has as its target T2, Alpha-1B adrenergic receptor (Rattus norvegicus). Kind of assay: Antagonist activity at alpha1B adrenoceptor in Wistar rat spleen assessed as decrease in phenylephrine induced contractions at 0.1 uM. The arrangement: scale not given: the % may be the effect or the level left. Put shortly: as §2

As usually defined, the Ki is the dissociation constant of the complex between target and ligand, obtained from inhibition or displacement. The term pKb denotes the Kb on a negative log10 scale, so that one unit is a factor of ten.

For `COc1ccccc1N1CCN(CCn2c(=O)[nH]c3c(sc4ccc(NC(=O)CCCC(=O)NCc5ccccc5)cc43)c2=O)CC1`, the Ki in assay [1] was 0.832 nM; in assay [4], 0.141 nM. Besides, the pKb in assay [2] came out at 7.94. Further, the Activity in assay [3] and in assay [5] was 100% throughout.

Consider `COc1ccccc1N1CCN(CCn2c(=O)[nH]c3c(sc4ccc(NC(=O)CCCC(=O)N(C)Cc5ccccc5)cc43)c2=O)CC1`, for which the Ki in assay [1] was 1.91 nM; in assay [4], 0.0562 nM. In addition, in assay [2], the pKb was 7.77. Also, the Activity in assay [3] came out at 90%; in assay [5] it was 100%.

The values above are taken from ChEMBL document CHEMBL3297709, “High affinity ligands and potent antagonists for the α1D-adrenergic receptor. Novel 3,8-disubstituted [1]benzothieno[3,2-d]pyrimidine derivatives” (Eur J Med Chem, 2014).
